Laboratory results from ChEMBL document CHEMBL4014308, “Amphiphilic Tobramycin-Lysine Conjugates Sensitize Multidrug Resistant Gram-Negative Bacteria to Rifampicin and Minocycline” (J Med Chem, 2017).
≈ marks a conversion by molar mass, not a printed value. Calls of active or inactive are those of the source. The calls are words filed in the database; no cut-off is given here.

Legend:
Format in all cases: functional
Pseudomonas aeruginosa [1] = experiment: Antibacterial activity against Pseudomonas aeruginosa PAO1 after 18 hrs by microtiter dilution assay
Summary of the method: (§1)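 Broth microdilution following CLSI guidelines. An overnight culture was adjusted to 0.5 McFarland in saline, then diluted 1:50 in Mueller-Hinton broth. This inoculum was added in equal volume to 2-fold serial dilutions of agent in MHB and incubated 18 h at 37 °C. MIC was the lowest concentration with no visible growth.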

Pseudomonas aeruginosa [2] = experiment: Antibacterial activity against multidrug/extremely drug-resistant/colistin-susceptible Pseudomonas aeruginosa isolate P262-101856 after 18 hrs by microtiter dilution assay; conditions: isolate P262-101856, 18 h; summary of the method: as §1
Pseudomonas aeruginosa [3] = experiment: Antibacterial activity against multidrug/extremely drug-resistant/colistin-susceptible Pseudomonas aeruginosa isolate 101885 after 18 hrs by microtiter dilution assay; conditions: isolate 101885, 18 h; summary of the method: as §1
Pseudomonas aeruginosa [4] = experiment: Antibacterial activity against multidrug/extremely drug-resistant/colistin-susceptible Pseudomonas aeruginosa isolate 100036 after 18 hrs by microtiter dilution assay; conditions: isolate 100036, 18 h; summary of the method: as §1
Pseudomonas aeruginosa [5] = experiment: Antibacterial activity against multidrug/extremely drug-resistant/colistin-susceptible Pseudomonas aeruginosa isolate P259-96918 after 18 hrs by microtiter dilution assay; conditions: isolate P259-96918, 18 h; summary of the method: as §1
Pseudomonas aeruginosa [6] = experiment: Antibacterial activity against multidrug/extremely drug-resistant/colistin-susceptible Pseudomonas aeruginosa isolate P264-104354 after 18 hrs by microtiter dilution assay; conditions: isolate P264-104354, 18 h; summary of the method: as §1
Pseudomonas aeruginosa [7] = experiment: Antibacterial activity against multidrug/extremely drug-resistant/colistin-resistant Pseudomonas aeruginosa isolate 101243 after 18 hrs by microtiter dilution assay; conditions: isolate 101243, 18 h; summary of the method: as §1
Pseudomonas aeruginosa [8] = experiment: Antibacterial activity against multidrug/extremely drug-resistant/colistin-resistant Pseudomonas aeruginosa isolate 91433 after 18 hrs by microtiter dilution assay; conditions: isolate 91433, 18 h; summary of the method: as §1
[9] = tested on: Staphylococcus epidermidis; experiment: Antibacterial activity against methicillin-resistant Staphylococcus epidermidis isolate CAN-ICU 61589 after 18 hrs by microtiter dilution assay; conditions: isolate CAN-ICU 61589, 18 h; summary of the method: as §1
Escherichia coli [10] = experiment: Antibacterial activity against amikacin-resistant Escherichia coli isolate CAN-ICU 63074 after 18 hrs by microtiter dilution assay; conditions: isolate CAN-ICU 63074, 18 h; summary of the method: as §1
Streptococcus pneumoniae = experiment: Antibacterial activity against Streptococcus pneumoniae ATCC 49619 after 18 hrs by microtiter dilution assay; conditions: ATCC 49619, 18 h
Summary of the method: (§2)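 Broth microdilution per CLSI. Overnight culture adjusted to 0.5 McFarland in saline, diluted 1:50 in Mueller-Hinton broth, and added to an equal volume of 2-fold serial compound dilutions in MHB. Incubated 18 h at 37 °C. MIC taken as the lowest concentration with no visible growth.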

Klebsiella pneumoniae = experiment: Antibacterial activity against Klebsiella pneumoniae ATCC 13883 after 18 hrs by microtiter dilution assay; conditions: ATCC 13883, 18 h; summary of the method: as §2
Staphylococcus aureus [11] = experiment: Antibacterial activity against Staphylococcus aureus ATCC 29213 after 18 hrs by microtiter dilution assay; conditions: ATCC 29213, 18 h; summary of the method: as §1
Pseudomonas aeruginosa [12] = experiment: Antibacterial activity against gentamicin/tobramycin-resistant Pseudomonas aeruginosa isolate CANWARD-2011 96846 after 18 hrs by microtiter dilution assay; conditions: isolate CANWARD-2011 96846, 18 h; summary of the method: as §1
Escherichia coli [13] = experiment: Antibacterial activity against Escherichia coli ATCC 25922 after 18 hrs by microtiter dilution assay; conditions: ATCC 25922, 18 h; summary of the method: as §1
Acinetobacter baumannii = experiment: Antibacterial activity against Acinetobacter baumannii isolate CAN-ICU 63169 after 18 hrs by microtiter dilution assay; conditions: isolate CAN-ICU 63169, 18 h; summary of the method: as §2
Pseudomonas aeruginosa [14] = experiment: Antibacterial activity against Pseudomonas aeruginosa ATCC 27853 after 18 hrs by microtiter dilution assay; conditions: ATCC 27853, 18 h; summary of the method: as §2
Pseudomonas aeruginosa [15] = experiment: Synergistic antibacterial activity against Pseudomonas aeruginosa PAO1 after 18 hrs in presence of rifampicin by checkerboard assay
Summary of the method: (§3)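 Checkerboard in MHB: antibiotic diluted along one axis and adjuvant along the other (10 × 7 matrix). Inoculum was a 1:50 dilution in MHB of a 0.5 McFarland saline suspension; incubated 18 h at 37 °C. Each FIC = concentration in the no-growth well divided by the MIC alone; FIC index = sum of both FICs. ≤0.5 synergy, 0.5–4 no interaction, ≥4 antagonism.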

Escherichia coli [16] = experiment: Antibacterial activity against gentamicin-resistant Escherichia coli isolate CAN-ICU 61714 after 18 hrs by microtiter dilution assay; conditions: isolate CAN-ICU 61714, 18 h; summary of the method: as §1
Enterococcus faecalis = experiment: Antibacterial activity against Enterococcus faecalis ATCC 29212 after 18 hrs by microtiter dilution assay; conditions: ATCC 29212, 18 h; summary of the method: as §2
[17] = tested on: Staphylococcus epidermidis; experiment: Antibacterial activity against methicillin-susceptible Staphylococcus epidermidis isolate CANWARD-2008 81388 after 18 hrs by microtiter dilution assay; conditions: isolate CANWARD-2008 81388, 18 h; summary of the method: as §1
Staphylococcus aureus [18] = experiment: Antibacterial activity against methicillin resistant Staphylococcus aureus ATCC 33592 after 18 hrs by microtiter dilution assay; conditions: ATCC 33592, 18 h; summary of the method: as §1
Escherichia coli [19] = experiment: Antibacterial activity against gentamicin/tobramycin/ciprofloxacin-resistant Escherichia coli isolate CANWARD-2011 97615 harboring AAC3-2A after 18 hrs by microtiter dilution assay; conditions: isolate CANWARD-2011 97615, 18 h; summary of the method: as §1
Pseudomonas aeruginosa [20] = experiment: Synergistic antibacterial activity against Pseudomonas aeruginosa PAO1 after 18 hrs in presence of minocycline by checkerboard assay; summary of the method: as §3
[21] = tested on: Stenotrophomonas maltophilia; experiment: Antibacterial activity against Stenotrophomonas maltophilia isolate CAN-ICU 62584 after 18 hrs by microtiter dilution assay; conditions: isolate CAN-ICU 62584, 18 h; summary of the method: as §2
Pseudomonas aeruginosa [22] = experiment: Antibacterial activity against gentamicin-resistant Pseudomonas aeruginosa isolate CAN-ICU 62308 after 18 hrs by microtiter dilution assay; conditions: isolate CAN-ICU 62308, 18 h; summary of the method: as §1
Enterococcus faecium = experiment: Antibacterial activity against Enterococcus faecium ATCC 27270 after 18 hrs by microtiter dilution assay; conditions: ATCC 27270, 18 h; summary of the method: as §2

Row | Molecule | MIC (Pseudomonas aeruginosa [1]; PAO1, 18 h) | MIC (Pseudomonas aeruginosa [2]) | MIC (Pseudomonas aeruginosa [3]) | MIC (Pseudomonas aeruginosa [4]) | MIC (Pseudomonas aeruginosa [5]) | MIC (Pseudomonas aeruginosa [6]) | MIC (Pseudomonas aeruginosa [7]) | MIC (Pseudomonas aeruginosa [8]) | other results
1 | CN[C@H](CC(C)C)C(=O)N[C@H]1C(=O)N[C@@H](CC(N)=O)C(=O)N[C@H]2C(=O)N[C@H]3C(=O)N[C@H](C(=O)N[C@H](C(=O)O)c4cc(O)cc(O)c4-c4cc3ccc4O)[C@H](O)c3ccc(c(Cl)c3)Oc3cc2cc(c3O[C@@H]2O[C@H](CO)[C@@H](O)[C@H](O)[C@H]2O[C@H]2C[C@](C)(N)[C@H](O)[C@H](C)O2)Oc2ccc(cc2Cl)[C@H]1O [VANCOMYCIN] | > 1020 µg/mL | – | – | – | – | – | – | – | –
2 | O=C(O)c1cn(C2CC2)c2cc(N3CCNCC3)c(F)cc2c1=O [CIPROFLOXACIN] | – | 32 µg/mL (≈ 96.6 µM) | 32 µg/mL (≈ 96.6 µM) | 64 µg/mL (≈ 193 µM) | 128 µg/mL (≈ 386 µM) | 32 µg/mL (≈ 96.6 µM) | – | – | –
3 | CC(C)(O/N=C(\C(=O)N[C@@H]1C(=O)N2C(C(=O)[O-])=C(C[n+]3ccccc3)CS[C@H]12)c1csc(N)n1)C(=O)O [CEFTAZIDIME] | 2 µg/mL (≈ 3.66 µM) | 16 µg/mL (≈ 29.3 µM) | 8 µg/mL (≈ 14.6 µM) | 8 µg/mL (≈ 14.6 µM) | 512 µg/mL (≈ 937 µM) | 64 µg/mL (≈ 117 µM) | 64 µg/mL (≈ 117 µM) | 256 µg/mL (≈ 468 µM) | MIC [9]: > 32 µg/mL
4 | NCC[C@H](O)C(=O)N[C@@H]1C[C@H](N)[C@@H](O[C@H]2O[C@H](CN)[C@@H](O)[C@H](O)[C@H]2O)[C@H](O)[C@H]1O[C@H]1O[C@H](CO)[C@@H](O)[C@H](N)[C@H]1O [AMIKACIN] | 1 µg/mL (≈ 1.71 µM) | – | – | – | – | – | – | – | MIC (Escherichia coli [10]): 32 µg/mL (≈ 54.6 µM)
5 | Cl.Cl.Cl.Cl.Cl.Cl.Cl.NCCCC[C@H](N)C(=O)N(CCCCCCCCOC1[C@@H](O[C@H]2O[C@H](CO)[C@@H](O)[C@H](N)[C@H]2O)[C@H](N)C[C@H](N)[C@H]1O[C@H]1O[C@H](CN)[C@@H](O)C[C@H]1N)Cc1c2ccccc2c(Cl)c2ccccc12 (single isomer, unassigned) | 128 µg/mL | 128 µg/mL | 64 µg/mL | 512 µg/mL | 512 µg/mL | 256 µg/mL | 32 µg/mL | 8 µg/mL | MIC (Streptococcus pneumoniae): 128 µg/mL; MIC (Klebsiella pneumoniae): > 128 µg/mL; MIC (Staphylococcus aureus [11]): 16 µg/mL; MIC (Pseudomonas aeruginosa [12]): 64 µg/mL; MIC (Escherichia coli [13]): 16 µg/mL; MIC (Acinetobacter baumannii): > 128 µg/mL; MIC (Pseudomonas aeruginosa [14]): > 128 µg/mL; Activity (Pseudomonas aeruginosa [15]): Active; MIC (Escherichia coli [10]): 128 µg/mL; MIC (Escherichia coli [16]): 32 µg/mL; MIC (Enterococcus faecalis): 64 µg/mL; MIC [17]: 8 µg/mL; MIC (Staphylococcus aureus [18]): 16 µg/mL; MIC (Escherichia coli [19]): 32 µg/mL; MIC [9]: 8 µg/mL; Activity (Pseudomonas aeruginosa [20]): Active; MIC [21]: > 128 µg/mL; MIC (Pseudomonas aeruginosa [22]): 16 µg/mL; MIC (Enterococcus faecium): 16 µg/mL
6 | NC[C@H]1O[C@H](O[C@H]2[C@H](O)[C@@H](O[C@H]3O[C@H](CO)[C@@H](O)[C@H](N)[C@H]3O)[C@H](N)C[C@@H]2N)[C@H](O)[C@@H](O)[C@@H]1O [KANAMYCIN] | 64 µg/mL (≈ 132 µM) | – | – | – | – | – | – | – | –
7 | COc1cc(Cc2cnc(N)nc2N)cc(OC)c1OC [TRIMETHOPRIM] | 256 µg/mL (≈ 882 µM) | > 1020 µg/mL | > 512 µg/mL | 256 µg/mL (≈ 882 µM) | 512 µg/mL (≈ 1760 µM) | 256 µg/mL (≈ 882 µM) | 1020 µg/mL (≈ 3530 µM) | 512 µg/mL (≈ 1760 µM) | –
8 | GENTAMICIN | – | – | – | – | – | – | – | – | MIC (Pseudomonas aeruginosa [1]): 1 µg/mL
